Test results reported in ChEMBL document CHEMBL4004839, “Targeting Bacillosamine Biosynthesis in Bacterial Pathogens: Development of Inhibitors to a Bacterial Amino-Sugar Acetyltransferase from Campylobacter jejuni” (J Med Chem, 2017).
Calls of active or inactive are those of the source. No cut-off for these calls is given here.

Assays:
[1] = target: T1, UDP-N-acetylbacillosamine N-acetyltransferase (Campylobacter jejuni subsp. jejuni serotype O:2 (strain ATCC 700819 /NCTC 11168), UniProt Q0P9D1); assay: Inhibition of Campylobacter jejuni NCTC 11168 PglD acetyltransferase expressed in Escherichia coli BL-21(DE3) strain (Stratagene) assessed as release of CoASH preincubated for 30 mins followed by addition of 300 uM AcCoA and 500 uM UDP-4-aminosugar as substrate by Ellman's method
T1 sequence (Q0P9D1 whole entry): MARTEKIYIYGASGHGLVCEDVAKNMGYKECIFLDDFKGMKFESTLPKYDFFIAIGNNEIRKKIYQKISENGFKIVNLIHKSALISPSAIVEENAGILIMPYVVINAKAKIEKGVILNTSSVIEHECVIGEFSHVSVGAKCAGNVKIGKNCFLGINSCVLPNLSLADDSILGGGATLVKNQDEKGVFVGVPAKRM
Procedure, shortened: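 Continuous DTNB read-out of CoASH release. Inhibitor (DMSO stock) preincubated 30 min at RT with PglD in 50 mM HEPES pH 7.8, 1 mM MgCl2, 0.05 mg/mL BSA, 0.001% Triton X-100. […] Initial rates over 5 min at RT, A412. IC50 derived.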

[2] = target: T2, UDP-N-acetylbacillosamine N-acetyltransferase (Campylobacter jejuni subsp. jejuni serotype O:2 (strain ATCC 700819 /NCTC 11168)) (UniProt Q0P9D1); assay: Binding affinity to Campylobacter jejuni NCTC 11168 PglD acetyltransferase expressed in Escherichia coli BL-21(DE3) strain (Stratagene) assessed as change in melting temperature at 100 uM by Sypro orange dye-based differential scanning fluorimetry
T2 sequence (whole entry): T1 sequence (Q0P9D1 whole entry)

[3] = target: T1, UDP-N-acetylbacillosamine N-acetyltransferase; assay: Competitive inhibition of Campylobacter jejuni NCTC 11168 PglD acetyltransferase expressed in Escherichia coli BL-21(DE3) strain (Stratagene) assessed as release of CoASH preincubated for 30 mins followed by addition of UDP-4-aminosugar and 5 fold excess AcCoA as substrate by Ellman's method
Procedure, shortened: (§1)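 Same continuous DTNB-coupled PglD assay: 30 min RT inhibitor–enzyme preincubation, 3 nM PglD, HEPES pH 7.8 buffer, A412 initial rates over 5 min. IC50 determined while raising one substrate above standard (300 μM AcCoA, 500 μM UDP-4-amino-sugar): AcCoA raised 2- or 5-fold, or UDP-4-amino-sugar raised to higher levels.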

[4] = target: T1, UDP-N-acetylbacillosamine N-acetyltransferase; assay: Competitive inhibition of Campylobacter jejuni NCTC 11168 PglD acetyltransferase expressed in Escherichia coli BL-21(DE3) strain (Stratagene) assessed as release of CoASH preincubated for 30 mins followed by addition of UDP-4-aminosugar and 2 fold excess AcCoA as substrate by Ellman's method; procedure, shortened: as §1
[5] = target: T2, UDP-N-acetylbacillosamine N-acetyltransferase (Campylobacter jejuni subsp. jejuni serotype O:2 (strain ATCC 700819 /NCTC 11168)); assay: Competitive inhibition of Campylobacter jejuni NCTC 11168 PglD acetyltransferase expressed in Escherichia coli BL-21(DE3) strain (Stratagene) assessed as release of CoASH preincubated for 30 mins followed by addition of AcCoA and higher levels of UDP-4-aminosugar as substrate by Ellman's method; procedure, shortened: as §1
[6] = target: T1, UDP-N-acetylbacillosamine N-acetyltransferase; assay: Inhibition of Campylobacter jejuni NCTC 11168 PglD acetyltransferase expressed in Escherichia coli BL-21(DE3) strain (Stratagene) assessed as release of CoASH preincubated for 45 mins followed by addition of AcCoA and UDP-4-aminosugar measured after 30 mins by fragment-based high-throughput screening analysis
Procedure, shortened: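 End-point screen with compounds at 10 μM final. Started with 100 μM UDP-4-aminosugar, quenched at 30 min with 2 mM DTNB, 1 mM EDTA, 20% 1-propanol (final). Developed 5 min, read at 405 nm.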

[7] = target: T2, UDP-N-acetylbacillosamine N-acetyltransferase (Campylobacter jejuni subsp. jejuni serotype O:2 (strain ATCC 700819 /NCTC 11168)); assay: Effect on quaternary structure of Campylobacter jejuni NCTC 11168 PglD acetyltransferase expressed in Escherichia coli BL-21(DE3) strain (Stratagene) assessed as polydispersity index of PgID at 250 uM by dynamic light scattering method (reference value: 31%)
Procedure, shortened: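 Recombinant C. jejuni PglD (His8-TEV construct, tag removed, Ni-NTA then size-exclusion purified) at 25 μM, with or without 250 μM inhibitor, in 50 mM HEPES 7.5, 100 mM NaCl, 3% DMSO final. Scattering measured at 90° with 685 nm laser; analysed with Rayleigh scattering model to give radius and polydispersity index.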

[8] = target: T2, UDP-N-acetylbacillosamine N-acetyltransferase (Campylobacter jejuni subsp. jejuni serotype O:2 (strain ATCC 700819 /NCTC 11168)); assay: Effect on quaternary structure of Campylobacter jejuni NCTC 11168 PglD acetyltransferase expressed in Escherichia coli BL-21(DE3) strain (Stratagene) assessed as hydrodynamic radius of apo PgID at 250 uM by dynamic light scattering method (reference value: 34 Angstrom)
Procedure, shortened: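 DLS on 25 μM PglD with or without 250 μM inhibitor in 50 mM HEPES 7.5, 100 mM NaCl, 3% DMSO final. Scattering measured at 90° with 685 nm laser. Radius and polydispersity index derived with a Rayleigh scattering model.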

Row | Compound | IC50 [1] [µM] | ΔTm [2] [°C] | other results
1 | Cc1c(C(=O)O)sc2nc(CCc3ccccc3)nc(NCCc3cccc(F)c3)c12 | 0.39 |  | 
2 | Cc1ccc(CCNc2nc(CCc3ccccc3)nc3sc(C(=O)O)c(C)c23)cc1 | 0.72 |  | 
3 | Cc1c(C(=O)O)sc2nc(CCc3ccccc3)nc(NCCc3ccccc3)c12 | 1.4 | 13.2 | 
4 | COc1ccccc1CCNc1nc(CCc2ccccc2)nc2sc(C(=O)O)c(C)c12 | 0.48 | 13.7 | 
5 | CNc1nc(CCc2cccc(Cl)c2)nc2sc(C(=O)O)c(C)c12 | 2.1 | 9.4 | 
6 | CC(=O)Nc1ccc(CCc2nc(NCCc3ccccn3)c3c(C)c(C(=O)O)sc3n2)cc1 | 0.28 | 11.5 | 
7 | CNc1nc(CCc2ccc3c(c2)OCO3)nc2sc(C(=O)O)c(C)c12 | 1.8 | 7.4 | 
8 | COc1cccc(CCNc2nc(CCc3ccccc3)nc3sc(C(=O)O)c(C)c23)c1 | 0.45 |  | 
9 | CNc1nc(CCc2ccccc2NC(C)=O)nc2sc(C(=O)O)c(C)c12 | 9 |  | 
10 | CNc1nc(CCc2cccc(OC)c2)nc2sc(C(=O)O)c(C)c12 | 1.1 | 8.4 | 
11 | Cc1c(C(=O)O)sc2nc(CCc3ccccc3)nc(NCCc3cccnc3)c12 | 0.34 | 12 | 
12 | Cc1c(C(=O)O)sc2nc(CCc3ccccc3)nc(NCCc3ccccn3)c12 | 0.42 | 12.5 | 
13 | CNc1nc(CCc2cccc(C(F)(F)F)c2)nc2sc(C(=O)O)c(C)c12 | 4.6 | 7.4 | 
14 | Cc1c(C(=O)O)sc2nc(CCc3ccccc3)nc(NC3Cc4ccccc4C3)c12 | 1 |  | 
15 | Cc1ccccc1CCNc1nc(CCc2ccccc2)nc2sc(C(=O)O)c(C)c12 | 0.25 | 14.3 | 
16 | CNc1nc(CCc2ccccc2)nc2sc(C(=O)O)c(C)c12 | 2.2 | 7.4 | 
17 | CO[C@@H](CNc1nc(C[C@H](C)c2ccccc2)nc2sc(C(=O)O)c(C)c12)c1ccccc1 | 2 | 9.4 | 
18 | Cc1c(C(=O)O)sc2nc(CCc3ccccc3)nc(NCCN)c12 | 1.6 | 3.6 | 
19 | CNc1nc(CCCc2ccccc2)nc2sc(C(=O)O)c(C)c12 | 4.4 | 7.9 | 
20 | COc1cc(CCNc2nc(CCc3ccccc3)nc3sc(C(=O)O)c(C)c23)cc(OC)c1 | 0.37 |  | IC50 [3]: 1.4 µM; IC50 [4]: 0.63 µM; inhibition [5]: Active
21 | CO[C@@H](CNc1nc(C[C@@H](C)c2ccccc2)nc2sc(C(=O)O)c(C)c12)c1ccccc1 | 0.87 |  | 

Row | Compound | IC50 [1] [µM] | ΔTm [2] [°C] | other results
22 | Cc1c(C(=O)O)sc2nc(C(C)C)[nH]c(=O)c12 |  |  | IC50 [6]: 122 µM
23 | CNc1nc(CCc2cccc(F)c2)nc2sc(C(=O)O)c(C)c12 | 2.3 | 8.9 | 
24 | Cc1c(C(=O)O)sc2nc(CCc3ccccc3)nc(NCCc3ccccc3F)c12 | 0.48 | 13.2 | 
25 | CNc1nc(CCc2cccc(NC(C)=O)c2)nc2sc(C(=O)O)c(C)c12 | 3.5 |  | 
26 | CNc1nc(CCCCc2ccccc2)nc2sc(C(=O)O)c(C)c12 | 4.1 | 7.4 | 
27 | CNc1nc(CCc2ccc(NC(C)=O)cc2)nc2sc(C(=O)O)c(C)c12 | 2.4 |  | 
28 | COc1ccc(CCNc2nc(CCc3ccccc3)nc3sc(C(=O)O)c(C)c23)cc1 | 0.54 |  | 
29 | Cc1c(C(=O)O)sc2nc[nH]c(=O)c12 |  |  | IC50 [6]: 860 µM
30 | CNc1nc(CCc2cccc(OC)c2)nc2cc(C(=O)O)sc12 | 1.4 | 5.9 | 
31 | Cc1c(C(=O)O)sc2nc(CCc3ccccc3)nc(NCCc3ccncc3)c12 | 0.39 | 12 | 
32 | Cc1c(C(=O)O)sc2nc(/C=C/c3ccc4[nH]ccc4c3)[nH]c(=O)c12 |  |  | IC50 [6]: 1 µM
33 | Cc1c(C(=O)O)sc2nc(CCc3ccccc3)nc(NCCc3ccc4c(c3)OCO4)c12 | 0.59 | 11.5 | 
34 | Cc1c(C(=O)O)sc2nc(CCc3ccccc3)nc(NCCc3ccc(F)cc3)c12 | 0.42 |  | 
35 | Cc1c(C(=O)O)sc2nc(CCc3ccccc3)nc(NCc3ccccc3)c12 | 4.5 |  | 
36 | O=C(O)c1cc(-c2ccco2)[nH]n1 |  |  | IC50 [6]: 8400 µM
37 | CC(=O)Nc1ccc(CCc2nc(NCCN)c3c(C)c(C(=O)O)sc3n2)cc1 | 1.4 | 5.3 | 
38 | Cc1cccc(CCNc2nc(CCc3ccccc3)nc3sc(C(=O)O)c(C)c23)c1 | 0.42 |  | 
39 | CNc1nc(CCc2ccccc2)nc2cc(C(=O)O)sc12 | 3.9 | 4.8 | 
40 | CO[C@H](CNc1nc(C[C@@H](C)c2ccccc2)nc2sc(C(=O)O)c(C)c12)c1ccccc1 | 0.42 | 9.9 | 
41 | CO[C@H](CNc1nc(CCc2ccc(NC(C)=O)cc2)nc2sc(C(=O)O)c(C)c12)c1ccccc1 | 0.27 | 12.5 | Activity [7]: 24%; Activity [8]: 36 Angstrom
42 | CO[C@H](CNc1nc(C[C@H](C)c2ccccc2)nc2sc(C(=O)O)c(C)c12)c1ccccc1 | 1.1 | 10.4 | 
